The nature of test [1]: inhibitors of TNFa-induced NFkB p65 translocation, primary screen, imaging, HUVEC, MLSMR starter and 10KST1 sets (AID 438;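 active = inhibition above 20% together with a positive visual image hit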;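 also: compound added about 3h40 before a 20 min TNFalpha stimulation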;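 as to inhibition: signal is the nuclear over cytoplasmic p65 intensity ratio per well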). Conditions: HUVEC TNFa-induced p65 nuclear translocation; cell count: measured here: nuclei count (cytotoxicity indicator), at 2.08 µM; inhibition: at 2 µM, stronger effect = higher value, 0% TNFa-plus-vehicle, 100% no-TNFa wells.
Test [2] can be described thus: inhibitors of E-selectin induction by TNFa, primary screen, imaging, HUVEC, immunofluorescence, MLSMR starter and 10KST1 sets (AID 487).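 As to inhibition: signal is fraction of cell area covered by stained E-selectin grains.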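 As to nuclei count: 100% = median nuclei count of all wells on the same plate.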 Conditions: HUVEC TNFalpha-induced E-selectin immunofluorescence imaging, at 2 µM; inhibition: stronger effect = higher value; nuclei count: measured here: cell number, toxicity.
Test [3] in a line: DUSP6 inhibitors restoring Erk phosphorylation by chemical complementation, primary imaging in DUSP6-transfected HeLa (AID 609;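 active = compounds giving at least 50% inhibition in the cell-based MKP-3 phosphatase rescue imaging test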;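 as to inhibition: phospho-Erk level distribution per well compared with pooled transfected vehicle control wells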). Conditions: HeLa MKP-3 transfected, phospho-Erk imaging KS statistic, at 10 µM, cells stimulated with TPA for 15 min.
Test [4] concerns the target Dual specificity protein phosphatase 6 (Homo sapiens) (UniProt Q16828). Described as above. Conditions: HeLa MKP-3 transfected, phospho-Erk imaging KS statistic; at 10 µM; stronger effect = higher value; cells stimulated with TPA for 15 min.
In test [5] the target is Voltage-gated potassium channel subunit beta-2 (Rattus norvegicus) (UniProt P62483). In words: KvBeta enzyme negative modulators, primary screen, biochemical, NADPH fluorescence (AID 622;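 active = fluorescence slope higher than the sample average by over 3 SD, cut at about -0.22 in these data, passing the limit was not always enough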;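 also: slope of raw intensity against log time taken from 70 to 1610 s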). Conditions: recombinant KvBeta, 4-cyanobenzaldehyde reduction, at 10 µM, stronger effect = higher value.
Sequence of Voltage-gated potassium channel subunit beta-2 (Rattus norvegicus) (P62483 whole entry, looked up): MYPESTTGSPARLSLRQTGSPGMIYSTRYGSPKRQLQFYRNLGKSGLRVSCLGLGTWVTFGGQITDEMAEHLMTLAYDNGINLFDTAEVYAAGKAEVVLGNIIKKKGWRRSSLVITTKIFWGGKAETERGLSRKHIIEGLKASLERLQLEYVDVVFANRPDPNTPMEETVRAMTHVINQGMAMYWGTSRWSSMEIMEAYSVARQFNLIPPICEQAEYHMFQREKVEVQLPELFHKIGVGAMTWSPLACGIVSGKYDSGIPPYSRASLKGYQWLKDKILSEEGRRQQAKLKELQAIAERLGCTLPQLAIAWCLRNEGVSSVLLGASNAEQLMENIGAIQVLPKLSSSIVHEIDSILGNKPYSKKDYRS
The target is the same in test [6]. In words: KvBeta positive modulators, primary screen, biochemical, NADPH fluorescence (AID 623;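 active = NADPH fluorescence slope more negative than the mean of all samples by about 3 SD, 99.7% confidence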;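 also: fluorescence intensity change per second fitted from 20 to 320 s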). Conditions: Recombinant KvBeta, NADPH fluorescence decrease slope, 10 min; at 10 µM; stronger effect = lower value.
Test [7] deals with Alpha-2C adrenergic receptor (Homo sapiens) (UniProt P18825). Description: modulators of alpha2C/GIRK thallium flux, primary screen, cell-based, HEK293 alpha2C/GIRK1/2 (AID 624;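 active = fluorescence slope after compound addition differing from the mean of all screened samples at 99.7% confidence, in either direction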;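 also: slope of fluorescence ratio to pre-addition baseline per second over 15 to 24 s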). Conditions: thallium flux BTC fluorescence, at 10 µM, actives lie on both sides.
Sequence of Alpha-2C adrenergic receptor (Homo sapiens) (P18825 whole entry, looked up): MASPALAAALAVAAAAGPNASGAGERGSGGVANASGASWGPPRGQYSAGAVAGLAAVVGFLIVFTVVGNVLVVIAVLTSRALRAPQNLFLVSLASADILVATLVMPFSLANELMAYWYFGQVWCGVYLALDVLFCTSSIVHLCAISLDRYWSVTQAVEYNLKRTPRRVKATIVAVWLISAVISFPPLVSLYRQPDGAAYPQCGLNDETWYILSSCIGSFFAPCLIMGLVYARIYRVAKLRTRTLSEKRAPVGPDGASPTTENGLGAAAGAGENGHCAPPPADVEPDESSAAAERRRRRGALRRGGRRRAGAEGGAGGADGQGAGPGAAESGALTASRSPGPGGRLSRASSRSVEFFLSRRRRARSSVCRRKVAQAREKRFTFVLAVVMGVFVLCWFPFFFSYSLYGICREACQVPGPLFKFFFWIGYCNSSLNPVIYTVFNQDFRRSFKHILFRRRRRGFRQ
Test [8] is described as follows: inhibitors of larval lipid processing in zebrafish, primary screen, whole organism, PED6 fluorescence, gall bladder and intestine (AID 686;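 active = a full or partial loss of lipid-probe fluorescence in the fish gall bladder, intestine or both, judged by eye; inactive = no fluorescence loss, or compound toxic to the fish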;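 also: larvae 5 to 7 days old with five fish per well; signal comes from phospholipase A2 cleavage of quenched PED6 carried via bile; overnight exposure to compound and PED6 before scoring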). Conditions: Zebrafish larvae PED6 lipid processing, fluorescence scoring; screened at 20 µM (by protocol). In a few lines:
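system = live zebrafish larvae aged 5-7 days, whole organism | probe or stimulus = ingested quenched lipid PED6 at 100 nM | doses = 20 µM single dose | timing = overnight exposure | detection = fluorescence microscopy with visual scoring of gall bladder and intestine | read-out = visual per-well fluorescence inhibition score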

Test [9] in a line: inhibitors of Chlamydomonas gravitaxis, primary screen, whole organism, Chlamydomonas reinhardtii, WT vs cilia-less mutant, absorbance, 96-well (AID 463189;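 active = inhibition at or above 50% relative to wild type and mutant plate controls; inactive = inhibition below 50%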;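 also: 0% = wild type cc124 cells in DMSO and 100% = ciliumless bld1 mutant cells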). Conditions: OD600 absorbance, 2 days, at 10 µM, stronger effect = higher value.
[10] abbreviates: measured here: cell density z-score.
[11] abbreviates: measured here: nuclear c-Myc green intensity z-score.
The mark [12] stands for this setting: measured here: nuclear pErk red intensity z-score, stronger effect = higher value.

Structures are written as SMILES. The source made the active and inactive calls.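 The calls were made as follows, unless noted: active = visually confirmed hit in the image check and inhibition above 20%; inconclusive = visually confirmed hit but inhibition not above 20%; inactive = no visual hit in the image check.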

Sequence of Dual specificity protein phosphatase 6 (Homo sapiens) (Q16828 whole entry, looked up): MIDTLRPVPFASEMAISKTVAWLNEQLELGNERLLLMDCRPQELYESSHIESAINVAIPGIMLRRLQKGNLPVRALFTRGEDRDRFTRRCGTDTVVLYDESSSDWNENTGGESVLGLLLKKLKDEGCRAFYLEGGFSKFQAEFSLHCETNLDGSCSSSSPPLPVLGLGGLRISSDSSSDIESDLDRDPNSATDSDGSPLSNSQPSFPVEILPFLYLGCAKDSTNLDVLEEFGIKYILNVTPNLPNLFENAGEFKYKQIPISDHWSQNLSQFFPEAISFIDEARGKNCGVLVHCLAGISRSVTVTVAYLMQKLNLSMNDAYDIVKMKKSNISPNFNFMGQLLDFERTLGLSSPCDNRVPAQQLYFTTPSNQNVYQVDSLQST

As to `CCC1SC(N)=NC1=O` (stereo unspecified), the cell count in test [1] was 522. Besides, the inhibition in test [1] is -23.4% (inactive); in test [2] it was -58.7% (inactive); in test [4], -15% (inactive); in test [9] it was 13.5% (inactive). In test [2], this compound showed a nuclei count of 182%. In addition, the z-score in [3] (setting [10]) is -1.82; in [3] (setting [11]), 1.35; in test [3] (setting [12]), 1.78. For the same compound, the fluorescence slope in [5] was -0.405 (inactive). In addition, the NADPH fluorescence slope in [6] is -7.4e-05 (inactive). The slope in test [7] was 0.00536 (inactive). In addition, in test [8], the outcome was inactive.

For the compound `Cc1occc1C(=O)OCC(=O)Nc1ccc(F)cc1`, in test [1], the cell count turned out to be 527. Moreover, the inhibition is -1.1% (inactive) in test [1], -31.2% (inactive) in test [2], 29.3% (inactive) in test [4] and 1.09% (inactive) in test [9]. Further, in test [2], the nuclei count was 113%. Moreover, the z-score in [3] (setting [10]) was -1.12; in [3] (setting [11]) it was -1.15; in test [3] (setting [12]), 1.8. In addition, in test [5], the fluorescence slope was -0.56 (inactive). Moreover, in [6], the NADPH fluorescence slope was -4.4e-05 (inactive). Also, in test [7], the slope was 0.00567 (inactive). Also, the outcome in test [8] was inactive.

As to `Cc1ccc(SCc2c(C#N)c3ccccc3n2C)cc1`, the cell count in [1] came to 288. The inhibition in test [1] is -2.4% (inactive); in [2], -79.2% (inactive); in test [4], 12.3% (inactive); in test [9], 16.9% (inactive). The nuclei count in test [2] was 129%. For the same compound, the values for the z-score in test [3] (setting [10]), in [3] (setting [11]) and in test [3] (setting [12]) were -1.74, 2.02 and 0.448, respectively. Further, the fluorescence slope in [5] was -0.445 (inactive). Also, the NADPH fluorescence slope in [6] is -0.000146 (inactive). Further, the slope in [7] is 0.00992 (active). Also, the result in test [8] was inactive.

As to `CC1(c2ccco2)NC(=O)NC1=O` (stereo unspecified), in [1], the cell count is 665. Besides, the inhibition in test [1] was -2.9% (inactive); in [2], -112% (inactive); in test [4], -3.98% (inactive); in test [9], -5.4% (inactive). In addition, the nuclei count in test [2] worked out at 160%. The z-score in test [3] (setting [10]) is -0.981; in [3] (setting [11]), -0.00713; in test [3] (setting [12]), 0.00425. The fluorescence slope in test [5] is -0.492 (inactive). Also, the NADPH fluorescence slope in test [6] is -0.00016 (inactive). In addition, in test [7], the slope is 0.00442 (inactive). For the same compound, the call in [8] was inactive.

As to `COc1cccc(-c2nc(NCC3CCCO3)c3ccccc3n2)c1O` (stereo unspecified), the cell count in [1] worked out at 553. Besides, the inhibition in [1] is -3.3% (inactive); in [2] it was -74.2% (inactive); in [4], 1.6e-07% (inactive); in test [9], 55.5% (active). In test [2], this compound displayed a nuclei count of 131%. The results for the z-score in test [3] (setting [10]), in test [3] (setting [11]) and in test [3] (setting [12]) were -1.22, 0.707 and 0.124, respectively. Also, in test [5], the fluorescence slope was -0.34 (inactive). In addition, the NADPH fluorescence slope in test [6] was -2.8e-05 (inactive). Moreover, the slope in test [7] is 0.00373 (inactive). For the same compound, the result in test [8] was inactive.

For the compound `COc1ccc(C2=Nn3c(nnc3-c3ccccn3)SC2)cc1OC`, the cell count in [1] came out at 593. For the same compound, the inhibition was -10% (inactive) in [1], 60% (inactive) in test [2], -16.8% (inactive) in [4] and 9.28% (inactive) in [9]. The same compound yielded a nuclei count in [2] of 100%. The results for the z-score in [3] (setting [10]), in [3] (setting [11]) and in [3] (setting [12]) were 1.34, 0.0492 and -0.154, respectively. Besides, the fluorescence slope in test [5] is -0.476 (inactive). The NADPH fluorescence slope in test [6] is -0.000137 (inactive). Also, the slope in [7] was 0.00709 (inactive). Moreover, in test [8], the compound was classed as inactive.

As for `Cn1cc(Br)cc2nc(C(F)(F)F)nc1-2`, the cell count in test [1] amounted to 534. The inhibition is -11.2% (inactive) in test [1], -143% (inactive) in test [2], 29.7% (inactive) in test [4] and 20% (inactive) in test [9]. Moreover, in [2], the nuclei count was found to be 133%. Moreover, the z-score in test [3] (setting [10]) is 0.955; in test [3] (setting [11]), -1.14; in [3] (setting [12]) it was -0.53. In addition, the fluorescence slope in test [5] is -0.532 (inactive). Besides, in test [6], the NADPH fluorescence slope is -2.5e-05 (inactive). For the same compound, the slope in [7] is 0.00656 (inactive). Also, the call in test [8] was inactive.

One may read the inhibition as the drop in the measured response relative to a control, in per cent.

These data come from PubChem BioAssay.
